The source of these data is ChEMBL document CHEMBL3351998, “Discovery of potent and specific dihydroisoxazole inhibitors of human transglutaminase 2” (J Med Chem, 2014).

The target of data set [1] is T1, Protein-glutamine gamma-glutamyltransferase 2 (Mus musculus) (UniProt P21981).
T1 sequence (whole entry): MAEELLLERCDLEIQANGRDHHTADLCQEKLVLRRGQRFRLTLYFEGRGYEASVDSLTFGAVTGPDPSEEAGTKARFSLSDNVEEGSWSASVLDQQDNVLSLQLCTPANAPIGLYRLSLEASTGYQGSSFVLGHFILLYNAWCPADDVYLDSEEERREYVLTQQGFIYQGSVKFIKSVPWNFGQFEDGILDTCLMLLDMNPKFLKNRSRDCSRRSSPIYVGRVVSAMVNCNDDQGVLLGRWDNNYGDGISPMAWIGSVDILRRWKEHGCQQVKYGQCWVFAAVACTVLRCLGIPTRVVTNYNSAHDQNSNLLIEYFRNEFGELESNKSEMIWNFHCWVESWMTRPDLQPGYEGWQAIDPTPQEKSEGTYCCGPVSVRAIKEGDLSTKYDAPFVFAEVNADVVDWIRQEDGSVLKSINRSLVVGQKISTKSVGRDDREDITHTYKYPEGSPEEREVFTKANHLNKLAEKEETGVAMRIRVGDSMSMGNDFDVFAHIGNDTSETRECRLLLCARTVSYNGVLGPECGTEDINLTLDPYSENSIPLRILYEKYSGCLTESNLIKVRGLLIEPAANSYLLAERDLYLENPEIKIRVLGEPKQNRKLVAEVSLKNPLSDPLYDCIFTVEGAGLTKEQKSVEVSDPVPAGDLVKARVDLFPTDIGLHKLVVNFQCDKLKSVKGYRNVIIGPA
The data set is described as follows: Inhibition of mouse transglutaminase 2 using ((benzyloxy)carbony l)-L-glutaminylglycine peptide substrate assessed as Kinh/Ki ratio by GDH coupled assay. In outline:
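Human TG2 (V224G variant) or codon-optimized murine TG2, E. coli-expressed, final ~0.34 and 0.22 μM respectively. Buffer: 200 mM MOPS pH 7.2, 5 mM CaCl2, 10 mM α-ketoglutarate, 300 μM NADH, 36 U/mL bovine GDH. Z-Gln-Gly at 10/20 mM. Inhibitors typically at 100/33.3/11.1/3.7 μM, 1% DMSO, added after ≥5 min pre-equilibration. A340 progress curves fitted to exponential decay; kinh/Ki from irreversible inhibition model.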

Data set [2] has as its target T2, Protein-glutamine gamma-glutamyltransferase K (Homo sapiens) (UniProt P22735).
T2 sequence (whole entry): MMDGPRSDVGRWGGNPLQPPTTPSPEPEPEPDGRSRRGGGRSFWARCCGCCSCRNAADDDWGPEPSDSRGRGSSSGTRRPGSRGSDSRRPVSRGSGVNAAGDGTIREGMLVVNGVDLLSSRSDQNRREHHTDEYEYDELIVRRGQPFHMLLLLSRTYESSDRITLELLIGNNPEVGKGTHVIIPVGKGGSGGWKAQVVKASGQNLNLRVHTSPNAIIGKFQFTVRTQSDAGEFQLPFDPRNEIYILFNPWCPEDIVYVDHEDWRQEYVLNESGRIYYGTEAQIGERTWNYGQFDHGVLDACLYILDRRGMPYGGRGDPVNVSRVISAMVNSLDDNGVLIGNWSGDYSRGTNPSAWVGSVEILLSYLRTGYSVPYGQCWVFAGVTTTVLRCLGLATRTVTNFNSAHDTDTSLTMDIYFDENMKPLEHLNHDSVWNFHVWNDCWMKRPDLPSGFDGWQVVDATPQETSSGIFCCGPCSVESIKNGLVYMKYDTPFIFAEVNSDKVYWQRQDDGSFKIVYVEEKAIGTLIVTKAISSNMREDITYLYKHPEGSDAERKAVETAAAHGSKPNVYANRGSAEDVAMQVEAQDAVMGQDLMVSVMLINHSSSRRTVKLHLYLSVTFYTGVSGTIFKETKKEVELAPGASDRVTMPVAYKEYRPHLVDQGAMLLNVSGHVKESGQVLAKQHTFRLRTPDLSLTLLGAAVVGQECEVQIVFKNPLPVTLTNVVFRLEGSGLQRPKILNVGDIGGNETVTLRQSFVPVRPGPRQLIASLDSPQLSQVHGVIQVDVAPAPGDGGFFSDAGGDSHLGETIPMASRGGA
Briefly: Inhibition of human transglutaminase 1 using ((benzyloxy)carbonyl)-L-glutaminyl-L-serine peptide substrate assessed as Kinh/Ki ratio by GDH coupled assay. Summed up:
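Recombinant His-tagged human TG1 from E. coli Rosetta 2 pLysS, final ~0.37 μM, in 200 mM MOPS pH 7.2, 5 mM CaCl2, 10 mM α-ketoglutarate, 300 μM NADH, 36 U/mL GDH. Z-Gln-Ser at 20/40 mM. Inhibitors typically at 100/33.3/11.1/3.7 μM (1% DMSO), added after ≥5 min enzyme pre-equilibration. NADH loss read at 340 nm; progress curves fitted to exponential decay, kinh/Ki from irreversible model.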

Data set [3] in a line: Plasma concentration in CD-1 mouse at 50 mg/kg, po after 20 mins. In kind it is ADME, organism-based. Details: dose 50 mg/kg, route oral. In outline: (§1)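 Male CD-1 mice (6−8 weeks, cohorts of five) fasted ~6 h, then gavaged (10 μL/g) with inhibitor mixtures at 50 mg/kg each compound. Vehicle: 25 mg/mL per compound in 1 M HCl/10% Tween-80/25% ethanol, diluted 5-fold into 0.94% methylcellulose in 250 mM trisodium citrate. Blood sampled at 5, 20 (saphenous) and 60 min (cardiac). Plasma quantified by LC-MS (ESI-QTOF) against standard curves.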

A short description of data set [4]: Plasma concentration in CD-1 mouse at 50 mg/kg, po after 5 mins. The data set is classed as ADME, organism-based. Details: dose 50 mg/kg, route oral. Summed up: as §1

Structures are written as SMILES.

As to `O=C(N[C@@H]1C[C@@H](C(=O)NC[C@@H]2CC(Br)=NO2)N(C(=O)OCc2cnc3ccccc3c2)C1)c1cccnc1`, the Ratio in data set [1] was 0.68; in data set [2], 20.

As for `O=C(NC[C@@H]1CC(Br)=NO1)[C@@H]1C[C@H](F)CN1C(=O)OCc1cnc2ccccc2c1`, the values for the Ratio in data set [1] and in data set [2] were 0.43 and 6, respectively. This molecule registered a concentration at 20 min in data set [3] of 2100 ng/mL. In addition, the concentration at 5 min in data set [4] stood at 2900 ng/mL.

In the case of `O=C(NC[C@@H]1CC(Br)=NO1)[C@@H]1C[C@@H](O)CN1C(=O)OCc1cnc2ccccc2c1`, the figures for the Ratio in data set [1] and in data set [2] were 0.5 and 4.8, respectively.

On to `O=C(NC[C@@H]1CC(Br)=NO1)[C@@H]1C[C@@H](OCc2ccccc2)CN1C(=O)OCc1cnc2ccccc2c1`, for which the Ratio in data set [1] was found to be 0.5; in data set [2], 5.8.

As to `O=C(NC[C@@H]1CC(Br)=NO1)[C@@H]1C[C@@H](c2ccccc2)CN1C(=O)OCc1cnc2ccccc2c1`, the Ratio in data set [1] is 1.5; in data set [2], 66.3.

With `O=C(NC[C@@H]1CC(Br)=NO1)[C@@H]1CCCN1C(=O)OCc1cnc2ccccc2c1`, the Ratio in data set [1] worked out at 0.5; in data set [2], 13.2. Moreover, the concentration at 20 min in data set [3] stood at 1200 ng/mL. Also, the concentration at 5 min in data set [4] was found to be 2100 ng/mL.

In the case of `O=C(N[C@@H]1C[C@@H](C(=O)NC[C@@H]2CC(Br)=NO2)N(C(=O)OCc2cnc3ccccc3c2)C1)c1ccc(O)cc1`, the Ratio came out at 1.3 in data set [1] and 31.3 in data set [2].

`O=C(NC[C@@H]1CC(Br)=NO1)[C@@H]1C[C@@H](c2ccc(O)cc2)CN1C(=O)OCc1cnc2ccccc2c1`: the Ratio was found to be 1.4 in data set [1] and 90.7 in data set [2].
